# High-throughput results (PubChem)
# SUMO1-SIM PPI: modulators of SUMO1 protein-protein interactions, primary screen, biochemical, uHTS; actives 0.33% (n = 360,000); inhibition, % at 20 µM; Small ubiquitin-related modifier 1 (Homo sapiens), P63165; AID 602429, 2012; SUMO1 binding to a labelled peptide, TR-FRET, 1 h; in the data active means inhibition above about 37%
# NadD inh: inhibitors of S. aureus NadD, primary screen, biochemical, colorimetric, uHTS; Nicotinate-nucleotide adenylyltransferase NadD (Staphylococcus aureus N315); inhibition, % at 20 µM; purified NadD enzyme, colorimetric absorbance read-out; actives 0.78% (n = 360,000); in the data active means inhibition above about 26%
# DNMT1 inh: human DNMT1 methyltransferase inhibitors, primary screen, biochemical, molecular beacon, fluorescence, HinP1I cleavage, uHTS; actives 0.83% (n = 360,000); DNA (cytosine-5)-methyltransferase 1 (Homo sapiens), P26358; inhibition (reported as % activation of signal), % at 10 µM; in the data active means inhibition above about 50%
# Scp1 inh: Scp-1 phosphatase inhibitors, primary screen, biochemical, colorimetric, uHTS. Carboxy-terminal domain RNA polymerase II polypeptide A small phosphatase 1 (Homo …. Recombinant Scp1, phosphopeptide, malachite green phosphate absorbance. inhibition, % at 20 µM. actives 0.88% (n = 340,000). AID 493091, 2011;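 active means inhibition above about 50% at 20 µM, limit read from the data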;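 further: plate controls were DMSO wells with enzyme for no effect and wells lacking enzyme for full effect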
#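 Test system: SCP-1 catalytic domain; Buffer or medium: Acidic Tris acetate buffer with magnesium and detergent; Also added: Phosphorylated 17-residue peptide substrate; Compound: single 20 µM dose, 1% DMSO; Schedule: enzyme reaction 45 min at room temperature, colour 5 min, stabilisation 30 min; Signal: Phosphate-binding colour reagent, absorbance read at 630 nm.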
# STEP inh: STEP phosphatase inhibitors, primary screen, biochemical, fluorescence intensity, uHTS | recombinant STEP, OMFP fluorogenic substrate | AID 588621, 2011 | actives 0.25% (n = 360,000) | inhibition, % at 20 µM | Tyrosine-protein phosphatase non-receptor type 5 (Homo sapiens), P54829;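 active means inhibition at 20 µM, scaled per plate between control wells, above about 37%, limit read from the data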;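 further: 0% = DMSO with enzyme and substrate and 100% = substrate only without enzyme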
# Target sequence (P54829 whole entry, looked up): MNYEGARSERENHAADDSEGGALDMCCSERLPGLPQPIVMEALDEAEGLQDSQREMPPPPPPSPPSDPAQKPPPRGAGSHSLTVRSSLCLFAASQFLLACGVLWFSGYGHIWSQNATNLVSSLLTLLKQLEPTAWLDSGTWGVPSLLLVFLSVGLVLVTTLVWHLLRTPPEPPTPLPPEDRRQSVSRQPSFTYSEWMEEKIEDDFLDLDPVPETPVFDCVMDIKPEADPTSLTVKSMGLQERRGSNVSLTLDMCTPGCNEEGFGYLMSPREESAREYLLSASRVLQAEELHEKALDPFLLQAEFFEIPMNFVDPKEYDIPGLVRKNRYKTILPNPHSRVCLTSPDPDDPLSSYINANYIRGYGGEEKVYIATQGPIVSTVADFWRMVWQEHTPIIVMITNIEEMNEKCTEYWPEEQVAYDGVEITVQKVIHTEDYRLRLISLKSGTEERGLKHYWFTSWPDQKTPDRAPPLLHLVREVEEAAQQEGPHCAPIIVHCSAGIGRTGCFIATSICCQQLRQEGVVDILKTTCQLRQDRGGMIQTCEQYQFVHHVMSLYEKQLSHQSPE
#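 Assay system: isolated STEP enzyme. Buffer or medium: pH 6.0 Bis-Tris with DTT and Tween 20. Also added: fluorogenic phosphatase substrate OMFP at 25 µM final. Dosing: 20 µM, 1% DMSO. Timing: 20 min reaction, room temperature, in the dark. Measured by: fluorescence intensity, excitation 480 nm, emission 540 nm. Evaluation: normalized % inhibition.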
# LMPTP inh: LMPTP phosphatase inhibitors, primary screen, biochemical, fluorescence intensity, uHTS; Low molecular weight phosphotyrosine protein phosphatase (Homo sapiens), P24666; recombinant LMPTP-A, OMFP fluorogenic substrate; inhibition, % at 20 µM; actives 0.22% (n = 360,000); AID 651560, 2012;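 active means compounds that cut the enzyme signal by at least half of the control window in the single-dose screen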;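 further: plate controls were DMSO wells with enzyme plus substrate for no effect and substrate without enzyme for full effect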
#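 Test system – LMPTP-A enzyme · Amount – LMPTP-A at 0.625 nM final in the reaction · Buffer or medium – Bis-Tris pH 6.0, DTT, detergent · Reagent – OMFP 400 µM · Doses – single 20 µM dose · Schedule – reaction 50 min, room temperature, dark · Detection – fluorescence intensity of OMFP turnover product · Evaluation – percent inhibition versus substrate-only and uninhibited controls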
# Scp-1 conf: Scp-1 phosphatase inhibitors, retest, confirmation, biochemical, colorimetric, single concentration. recombinant SCP-1 catalytic domain, phosphate release, malachite green absorbance. shares compounds with Scp1 inh. actives 61% (n = 2,500). inhibition, % at 20 µM;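 further: plate controls were DMSO with enzyme for no effect and buffer wells lacking enzyme for full effect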
# Scp-1 MG ctr: colorimetric readout interference by compounds, confirmation, artefact control for Scp-1 inhibitor project, biochemical, single concentration | 2,500 tested, under 10 active | apparent inhibition (interference), % at 20 µM | Colorimetric interference counterscreen, malachite green absorbance 630 nm | shares compounds with Scp1 inh;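 further: compounds added after enzyme reaction finished so only phosphate colour detection is probed; plate controls were DMSO wells with completed Scp-1 reaction for no effect and substrate wells lacking enzyme for full effect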
# Scp-1 Tm shift: Scp-1 binding by thermal shift, confirmation, orthogonal assay for Scp-1 inhibitor project, biophysical, differential scanning fluorimetry; Recombinant SCP1, Sypro Orange thermal shift Tm; shares compounds with Scp1 inh; thermal shift relative to vanadate control, % at 40 µM; actives 25% (n = 1,500);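 active means substances whose mean melting-temperature shift, as a percentage of the reference inhibitor's shift, reaches about 5.3%, limit read from the data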;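 further: 0% = Tm of DMSO wells and 100% = Tm with sodium orthovanadate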
# Beacon interf DR: spectral interference with molecular beacon fluorescence, dose response, artefact control for DNMT1 inhibitor project, biochemical, fluorescent molecular beacon; shares compounds with DNMT1 inh; spectral interference counter-screen; IC50, µM; 200 tested, under 10 active; AID 602382, 2012; call rule not given here
# DNMT1 inh conf: DNMT1 methyltransferase inhibitor retest, confirmation, biochemical, molecular beacon, fluorescence, single concentration | shares compounds with DNMT1 inh | AID 602385, 2012 | inhibition, % at 10 µM | DNMT1 molecular beacon HinP1I cleavage | actives 8% (n = 2,300);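 active means average inhibition of at least 30% in the single-concentration confirmation test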
# Beacon interf: counter-screen for DNMT1 inhibitors: spectral interference. shares compounds with DNMT1 inh. DNMT1 molecular beacon spectral interference counterscreen, fluorescence 485/520. activation (fluorescence interference), % at 10 µM. actives 1% (n = 2,300);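 active means activation of at least 30% at 10 µM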;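 further: DNMT1 catalytic domain with a HinP1I cleavage step and a FAM/dabcyl DNA beacon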
# An asterisk follows results filed as active; · = no result given. Rows were chosen to be rich in hits. Some 2.4% of all compounds tested hit in one or more screens of this group.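 How the source made its calls, unless noted: active means inhibition of at least 30% at 20 µM; inactive means the rest.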
SMILES,SUMO1-SIM PPI,NadD inh,DNMT1 inh,Scp1 inh,STEP inh,LMPTP inh,Scp-1 conf,Scp-1 MG ctr,Scp-1 Tm shift,DNMT1 inh conf,Beacon interf,others
COc1ccc(CNC(=O)COC(=O)c2ccc(S(=O)(=O)NCc3ccco3)cc2)cc1,2.4,1.5,51.3*,55.5*,6.5,2.1,61.1*,-11.8,-0.9,-0.4,0.5,
COC(=O)c1ccccc1NC(=O)c1noc2c1CCC2,2.5,-0.2,98.9*,69.8*,13.3,8.3,64.8*,-15.3,4.3,2.8,3.5,
COCCNC(=S)NN=C1CCC(c2ccccc2)CC1 (centres undefined),-8.6,-3.8,-4.3,-7.1,-2.4,-0.3,·,·,·,·,·,
COC(=O)c1ccc(N2NC(=O)/C(=C/c3ccc(-c4ccc(Cl)c(C(=O)O)c4)o3)C2=O)cc1,23.4,11.7,79.1*,76.4*,29.6,33.2,75.2*,-8.4,13.8*,8.5,8.2,
O=P(c1ccccc1)(c1ccccc1)c1cc(S(=O)(=O)O)ccc1O,14.6,-1.2,83.3*,88.0*,97.9*,28.8,60.4*,-12.8,-18.0,3.0,-1.4,
CCc1nn(CC(=O)NCCCc2ccccc2)c(=O)c2cc3c(OC)cccc3n12,-2.6,9.0,48.9,-11.0,-0.3,12.5,·,·,·,·,·,
Cc1ccccc1CNC1CCCCC1,-0.6,1.5,0.8,-2.4,-0.6,-0.6,·,·,·,·,·,
O=C(N/N=C/c1cccn1-c1cccc(C(=O)O)c1)Nc1ccccc1,4.1,3.5,85.1*,64.2*,-0.6,1.5,49.7*,-14.2,7.0*,1.5,14.0,
COc1ccc(NC(=O)c2noc3c2CCCCC3)cc1,3.0,-8.7,2.4,-7.4,-2.0,-0.2,·,·,·,·,·,
Cc1cccc(NC(=O)CN2C(=O)/C(=C3\SC(=S)N(CC4CCCO4)C3=O)c3ccccc32)c1 (centres undefined),-0.6,11.1,-4.5,-4.5,2.2,1.2,·,·,·,·,·,
COc1cccc(C(=O)Nc2ccc3c(c2)C(=O)c2ccccc2C3=O)c1,3.9,0.3,73.6*,74.6*,59.6*,33.1,64.2*,-9.6,5.4*,7.5,-1.4,
CCN(CC(=O)Nc1c(F)cccc1F)C(=O)CCOc1ccc(C)cc1,5.6,1.0,1.0,-0.6,-4.4,-1.5,·,·,·,·,·,
O=C1NN(c2ccccc2)C(=O)/C1=C/c1ccc(-c2ccc(C(=O)O)cc2)o1,4.9,8.2,78.2*,76.6*,9.9,5.0,57.7*,-17.5,14.9*,29.6,-1.1,Beacon interf DR=>99
